Laboratory results from ChEMBL document CHEMBL3244156, “Analgesic and tranquilizing activity of 5,8-disubstituted 1-tetralone Mannich bases” (1977).

How the values were obtained:
Mus musculus [1] = test: Neuroleptic activity in ip dosed mouse assessed as inhibition of amphetamine-induced mortality; format: functional
Summary of the method: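 Aggregated mice in groups of ten given amphetamine. Value is an ED50 estimate for blocking lethality, bracketed between a dose where <5/10 died and a dose where >5/10 died.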

Rattus norvegicus [2] = test: Neuroleptic activity in ip dosed rat assessed as drug required for blocking discriminated jump-out avoidance behavior in after 1 hr; format: functional
Summary of the method: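 Rats trained in discriminated jump-out avoidance and tested 1 h after dosing. Value is an estimated ED50 for blocking avoidance.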

Rattus norvegicus [3] = test: Analgesic activity in rat assessed as median foot shock required to elicit flinch-jump at 32 mg/kg, ip after 2 hrs; format: functional; conditions: route intraperitoneal
Summary of the method: (§1)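 Series given just before and 0.5 and 2 h after ip dosing. Flinch, squeak and jump were scored. Value is the median shock (mA) that elicits a jump. At least five rats per dose.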

Rattus norvegicus [4] = test: Analgesic activity in rat assessed as median foot shock required to elicit flinch-jump at 10 mg/kg, ip after 2 hrs; format: functional; conditions: route intraperitoneal; summary of the method: as §1
Mus musculus [5] = test: Analgesic activity in mouse at 100 mg/kg, ip after 2 hrs by hot plate assay; format: functional; conditions: route intraperitoneal
Summary of the method: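 Mice dropped into a glass cylinder on an aluminum plate held at 57 °C. Timed from foot contact to first hind-foot flick, with a 10-s limit. Observed 0.5 and 2 h after treatment. Value is % of mice failing to react within the limit. At least ten mice per dose.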

Mus musculus [6] = test: Analgesic activity in mouse assessed as tail-flick latency period at 100 mg/kg, ip after 2 hrs by tail flick test; format: functional; conditions: route intraperitoneal
Canis familiaris = test: Analgesic activity in dog assessed as rippling of skin at 10 mg/kg, po after 2 hrs by radiant heat assay; format: functional, Canis lupus familiaris
Summary of the method: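 Dogs held in a harness with a shaved mid-back patch placed under a concealed radiant heat source. Endpoint is the latency from heat onset to skin "rippling". Baseline latency measured in each dog, then retested at 0.5 and 2 h after dosing. Result expressed as % of control.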

| SMILES | ED50 (Mus musculus [1]) | ED50 (Rattus norvegicus [2]) | Activity (Rattus norvegicus [3]) | Activity (Rattus norvegicus [4]) | Activity (Mus musculus [5]) | Activity (Mus musculus [6]) | Activity (Canis familiaris) |
| --- | --- | --- | --- | --- | --- | --- | --- |
| CN(C)CCCN1c2ccccc2Sc2ccc(Cl)cc21 [CHLORPROMAZINE] | 1 mg/kg | 3.2 mg/kg | – | – | – | – | – |
| COc1ccc(Cl)c2c1CCC(CN1CCC(c3ccccc3)CC1)C2=O.Cl (stereo not drawn) | – | – | >2.2 mA | 2.2 mA | 20% | 10% | – |
| CCOc1ccc(Cl)c2c1CCC(CN1CCCC1)C2=O.Cl (stereo not drawn) | – | – | 0.6 mA | – | 30% | 60% | – |
| CCc1c(C)[nH]c2c1C(=O)C(CN1CCOCC1)CC2 (stereo not drawn) [MOLINDONE] | 3.2 mg/kg | 3.2 mg/kg | – | – | – | – | – |
| COc1ccc(Cl)c2c1CCC(CN1CCCCC1)C2=O.Cl (stereo not drawn) | 10 mg/kg | 32 mg/kg | >2.2 mA | 2.2 mA | 0% | 0% | 110% |
| COc1ccc(Cl)c2c1CC(CN1CCCCC1)C2=O.Cl (stereo not drawn) | – | – | 0.6 mA | – | 0% | 0% | – |
| CN1CCN(CC/C=C2/c3ccccc3Sc3ccc(S(=O)(=O)N(C)C)cc32)CC1 [THIOTHIXENE] | 0.32 mg/kg | 3.2 mg/kg | – | – | – | – | – |
| COc1ccc(Cl)c2c1CCC(C(c1ccccc1)N1CCCCC1)C2=O.Cl (stereo not drawn) | – | – | 0.6 mA | – | 30% | 0% | – |
| COc1ccc(Cl)c2c1C(C)CC(CN1CCCCC1)C2=O.Cl (stereo not drawn) | – | – | 1.2 mA | – | – | – | – |
| COc1cccc2c1CCC(CN(C)C)C2=O.Cl (stereo not drawn) | – | – | 1.2 mA | – | 0% | 0% | – |
| CN(C)CC1CCc2ccccc2C1=O.Cl (stereo not drawn) | 32 mg/kg | > 10 mg/kg | 1.2 mA | – | 10% | 0% | 70% |
| COc1ccc(C)c2c1CCC(CN(C)C)C2=O.Cl (stereo not drawn) | – | – | 0.6 mA | – | – | – | – |
| COc1ccc(Cl)c2c1CCC(C)(CN1CCCCC1)C2=O.Cl (stereo not drawn) | – | – | 0.6 mA | – | – | – | – |
| COc1ccc(F)c2c1CCC(CN1CCCC1)C2=O.Cl (stereo not drawn) | – | – | 1.2 mA | – | 50% | 0% | – |
| CCN(CC)CC1CCc2c(OC)ccc(Cl)c2C1=O.O=C(O)/C=C\C(=O)O (stereo not drawn) | – | – | 0.6 mA | – | 20% | 0% | – |
| Cl.O=C1c2ccccc2CCC1CN1CCCC1 (stereo not drawn) | 32 mg/kg | > 10 mg/kg | 1.2 mA | – | 0% | 10% | 100% |
| COc1ccc(Cl)c2c1CCC(C)(CN1CCOCC1)C2=O.Cl (stereo not drawn) | – | – | 0.6 mA | – | – | – | – |
| CCOC(=O)N1CCN(CC2CCc3c(OC)ccc(Cl)c3C2=O)CC1.O=C(O)/C=C\C(=O)O (stereo not drawn) | – | – | 0.6 mA | – | 0% | 0% | – |
| COc1cccc2c1CCC(CN1CCOCC1)C2=O.Cl (stereo not drawn) | – | – | 0.6 mA | – | – | – | – |
| COc1ccc(Cl)c2c1CC(CN1CCOCC1)C2=O.Cl (stereo not drawn) | – | – | 0.6 mA | – | 0% | 0% | – |
| COc1ccc(Cl)c2c1CCC(C(C)N1CCOCC1)C2=O.Cl (stereo not drawn) | – | – | 0.6 mA | – | 0% | 0% | – |
| CCOc1ccc(Cl)c2c1CCC(CN1CCOCC1)C2=O.Cl (stereo not drawn) | – | – | 2.2 mA | – | 10% | 20% | – |
| COc1ccc(Cl)c2c1CCC(CN1CCOCC1)C2=O.O=C(O)/C=C\C(=O)O (stereo not drawn) | 32 mg/kg | 0.32 mg/kg | 2.2 mA | – | 0% | 20% | 140% |
| COc1ccc(OC)c2c1CCC(CN1CCOCC1)C2=O.Cl (stereo not drawn) | – | – | 0.6 mA | – | 10% | 0% | – |

| SMILES | ED50 (Mus musculus [1]) | ED50 (Rattus norvegicus [2]) | Activity (Rattus norvegicus [3]) | Activity (Rattus norvegicus [4]) | Activity (Mus musculus [5]) | Activity (Mus musculus [6]) | Activity (Canis familiaris) |
| --- | --- | --- | --- | --- | --- | --- | --- |
| COc1ccc(OC)c2c1CCC(CN(C)C)C2=O.Cl (stereo not drawn) | – | – | 0.6 mA | – | 10% | 0% | – |
| COc1ccc(Cl)c2c1C(C)CC(CN1CCOCC1)C2=O.Cl (stereo not drawn) | – | – | 0.8 mA | – | 30% | 40% | – |
| COc1ccc(Cl)c2c1CC(CN(C)C)C2=O.Cl (stereo not drawn) | – | – | 0.6 mA | – | 20% | 30% | – |
| COc1ccc(Cl)c2c1CCC(CNC1CCCCC1)C2=O.Cl (stereo not drawn) | – | – | >2.2 mA | 1.2 mA | – | 0% | – |
| COc1ccc(Cl)c2c1CCC(CN(C)C)C2=O.Cl (stereo not drawn) | 32 mg/kg | > 178 mg/kg | 2.2 mA | – | 0% | 10% | 130% |
| COc1ccc(Cl)c2c1CCC(C(c1ccccc1)N1CCOCC1)C2=O.Cl (stereo not drawn) | – | – | 0.6 mA | – | 0% | 0% | – |
| COc1ccc(C)c2c1CCC(CN1CCOCC1)C2=O.Cl (stereo not drawn) | – | – | 0.6 mA | – | 10% | 0% | – |
| COc1ccc(OC)c2c1CCC(CN1CCCCC1)C2=O.Cl (stereo not drawn) | – | – | 2.2 mA | – | 0% | 22% | – |
| CCOc1ccc(Cl)c2c1CCC(CN1CCCCC1)C2=O.Cl (stereo not drawn) | – | – | 0.6 mA | – | 33% | 33% | – |
| COc1ccc(F)c2c1CCC(CN1CCOCC1)C2=O.Cl (stereo not drawn) | – | – | 1.2 mA | – | 30% | 10% | – |
| COc1ccc(C)c2c1CCC(CN1CCCC1)C2=O.Cl (stereo not drawn) | – | – | 2.2 mA | – | 12.5% | 50% | – |
| CNCC1CCc2c(OC)ccc(Cl)c2C1=O.Cl (stereo not drawn) | – | – | >2.2 mA | 1.2 mA | 10% | 0% | – |
| COc1ccc(Cl)c2c1CCC(CN1CCCCCC1)C2=O.Cl (stereo not drawn) | – | – | 1.2 mA | – | 0% | 0% | – |
| Cl.O=C1c2ccccc2CCC1CN1CCCCC1 (stereo not drawn) | > 100 mg/kg | > 32 mg/kg | 0.8 mA | – | 0% | 0% | – |
| CCOc1ccc(Cl)c2c1CCC(CN(C)C)C2=O.Cl (stereo not drawn) | – | – | 0.6 mA | – | 0% | 0% | – |
| COc1ccc(Cl)c2c1CCC(CN1CCC(O)(c3ccccc3)CC1)C2=O.Cl (stereo not drawn) | – | – | >2.2 mA | 1.2 mA | 60% | 0% | – |
| COc1ccc(Cl)c2c1CCC(C(C)N1CCCCC1)C2=O.Cl (stereo not drawn) | – | – | 0.6 mA | – | 20% | 0% | – |
| COc1cccc2c1CCC(CN1CCCC1)C2=O.Cl (stereo not drawn) | – | – | 0.8 mA | – | 0% | 0% | – |
| COc1ccc(OC)c2c1CCC(CN1CCCC1)C2=O.Cl (stereo not drawn) | – | – | 1.2 mA | – | 0% | 0% | – |
| Cl.O=C1c2ccccc2CCC1CN1CCOCC1 (stereo not drawn) | 32 mg/kg | > 10 mg/kg | 0.6 mA | – | 10% | 20% | 90% |
| COc1ccc(F)c2c1CCC(CN(C)C)C2=O.Cl (stereo not drawn) | – | – | 0.6 mA | – | 50% | 0% | – |
| CCOC1(c2ccccc2)CCN(CC2CCc3c(OC)ccc(Cl)c3C2=O)CC1.Cl (stereo not drawn) | – | – | 1.2 mA | – | 0% | 0% | – |
| COc1cccc2c1CCC(CN1CCCCC1)C2=O.Cl (stereo not drawn) | – | – | 0.8 mA | – | – | – | – |
| COc1ccc(Cl)c2c1CC(CN1CCCC1)C2=O.Cl (stereo not drawn) | – | – | 0.6 mA | – | 0% | 0% | – |
